Test results from ChEMBL document CHEMBL1150294, “Synthesis of indirubin-N'-glycosides and their anti-proliferative activity against human cancer cell lines” (Bioorg Med Chem, 2008).
pIC50: −log10 of the molar value.

Tests used:
[1] = Antiproliferative activity against human KYSE70 cells after 96 hrs by crystal violet assay; assay type: functional, cell-based; conditions: KYSE-70, 96 h
In short: (§1)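 Adherent lines from DSMZ grown in RPMI 1640 with 10% FCS plus penicillin G/streptomycin. Seeded at 1000 cells/well 24 h before dosing, with an untreated plate fixed at dosing as the time-zero reference. Compounds came from DMSO series, five concentrations at 0.1% final DMSO, eight wells each. Exposure was continuous for 96 h. Cells were glutaraldehyde-fixed, stained with 0.02% crystal violet, dye eluted in 70% ethanol, OD 570 nm. Results are corrected T/C% against time-zero.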

[2] = test system: MCF7; experiment: Antiproliferative activity against human MCF7 cells after 96 hrs by crystal violet assay; assay type: functional, cell-based; conditions: MCF7, 96 h; in short: as §1
[3] = test system: 5637; experiment: Antiproliferative activity against human 5637 cells after 96 hrs by crystal violet assay; assay type: functional, cell-based; conditions: Homo sapiens, 5637, 96 h; in short: as §1
[4] = test system: A-427; experiment: Antiproliferative activity against human A427 cells after 96 hrs by crystal violet assay; assay type: functional, cell-based; conditions: A-427, 96 h; in short: as §1
[5] = test system: 5637; experiment: Growth inhibition of human 5637 cells at 12.5 uM after 96 hrs by crystal violet assay; assay type: functional; conditions: Homo sapiens, 5637, 96 h; in short: as §1
[6] = Growth inhibition of human KYSE70 cells at 12.5 uM after 96 hrs by crystal violet assay; assay type: functional; conditions: KYSE-70, 96 h; in short: as §1

| Structure (SMILES) | pIC50 [2] | pIC50 [1] | pIC50 [3] | pIC50 [4] | inhibition at 12.5 µM [5] [%] | inhibition at 12.5 µM [6] [%] |
| --- | --- | --- | --- | --- | --- | --- |
| O=C1/C(=C2/C(=O)N([C@@H]3O[C@H](CO)[C@H](O)[C@H](O)[C@H]3O)c3ccccc32)Nc2ccccc21 | 4.59 | 4.38 | 4.60 | 4.88 |  |  |
| Cc1cc(C)c2c(c1)N([C@H]1O[C@@H](C)[C@H](O)[C@@H](O)[C@H]1O)C(=O)/C2=C1\Nc2ccccc2C1=O | 5.21 | < 4.90 | < 4.90 |  | < 20 | < 20 |
| C[C@@H]1O[C@H](N2C(=O)/C(=C3\Nc4ccccc4C3=O)c3ccccc32)[C@H](O)[C@H](O)[C@H]1O | 6.12 | < 4.90 | < 4.90 | < 4.90 |  |  |
| O=C1/C(=C2/C(=O)N([C@@H]3O[C@H](CO)[C@@H](O)[C@H](O)[C@@H]3O)c3ccccc32)Nc2ccccc21 | 5.37 | 4.93 | 4.97 | 5.26 |  |  |
| C[C@@H]1O[C@@H](N2C(=O)/C(=C3\Nc4ccc(Cl)cc4C3=O)c3ccccc32)[C@H](O)[C@H](O)[C@H]1O | 5.16 | 4.82 | 4.89 |  |  |  |
| Nc1ncn([C@@H]2O[C@H](CO)[C@@H](O)[C@H]2O)c(=O)n1 [AZACITIDINE] | 5.17 | 5.80 | 5.76 | 6.20 |  |  |
| O=C(O)CCCc1ccc(N(CCCl)CCCl)cc1 [CHLORAMBUCIL] | 4.74 | 4.42 | 5.18 | 5.02 |  |  |
| COc1cc([C@@H]2c3cc4c(cc3[C@@H](O[C@@H]3O[C@@H]5CO[C@@H](C)O[C@H]5[C@H](O)[C@H]3O)[C@H]3COC(=O)[C@H]23)OCO4)cc(OC)c1O [ETOPOSIDE] | 6.30 | 6.03 | 6.27 | 6.89 |  |  |

The next lines start with results.

| pIC50 [2] | Structure (SMILES) | pIC50 [1] | pIC50 [3] | pIC50 [4] | inhibition at 12.5 µM [5] [%] | inhibition at 12.5 µM [6] [%] |
| --- | --- | --- | --- | --- | --- | --- |
| 5.10 | C[C@@H]1O[C@H](N2C(=O)/C(=C3\Nc4ccc(Cl)cc4C3=O)c3ccccc32)[C@H](O)[C@H](O)[C@H]1O | 5.23 | 5.08 |  |  |  |
| 4.80 | O=C1/C(=C2/C(=O)N([C@@H]3O[C@H](CO)[C@@H](O)[C@H](O)[C@H]3O)c3ccccc32)Nc2ccccc21 | 4.54 | 4.84 | 4.93 |  |  |
| 4.77 | C[C@@H]1O[C@H](N2C(=O)/C(=C3\Nc4ccccc4\C3=N/O)c3ccccc32)[C@H](O)[C@H](O)[C@H]1O | 4.81 | 4.81 |  |  |  |
| 6.17 | C[C@@H]1O[C@@H](N2C(=O)/C(=C3\Nc4ccccc4C3=O)c3ccccc32)[C@H](O)[C@H](O)[C@H]1O | < 4.60 | < 4.60 | < 4.60 | < 20 | < 20 |
